Sampled rows, rich in hits. Any-hit rate of the full collection: about 5.6%.
UPR XBP1 act: activators of adaptive arm of unfolded protein response (XBP1); CHO-XBP1 luciferase reporter, IRE1-XBP1 UPR activation, luminescence; percent of tunicamycin response, DMSO as zero; activation, % at 20 µM; hit rate 0.33% among 330,000; AID 463104;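 active = versus positive control, 20 µM dose yields 30% or more activation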
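Material: CHO cell line with stable XBP1 luciferase reporter; buffer or medium: F12 medium containing 10% fetal bovine serum; compound: single point, 20 µM final compound, 1% DMSO; incubation: 6 h treatment, 37 °C; measured by: glow luminescence from Steady-Glo reagent; evaluation: activation, % of tunicamycin; control set: tunicamycin high, DMSO low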
CHOP inh: inhibitors of CHOP induction in ER stress response; CHO-K1 CHOP-promoter luciferase, tunicamycin-induced, 15-18 h; inhibition, % at 10 µM; hit rate 3.8% among 220,000;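 active = compounds that reduced the stress-induced luciferase reporter signal by more than about 70% of percent inhibition, limit read from the data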
NR3A LBD binder: modulates the human NR3A ligand-binding domain; hit rate 2.5% among 340,000; NR3A LBD differential scanning fluorimetry, Tm shift; 0% = protein alone, 100% = glycine-bound protein; Tm shift relative to glycine control, % at 25 µM;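 active = melting temperature shift of at least 10% of the positive control shift, at one fixed dose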
MPTP inh: inhibitors of mitochondrial permeability transition pore; inhibition, % at 10 µM; hit rate 1.4% among 360,000; isolated mouse mitochondria, Ca2+ swelling absorbance, 30 min;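 active = inhibition of 50% or more, scaled per plate between neutral and stimulator controls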
CHOP UPR activ: apoptotic UPR (CHOP) activation; CHO-CHOP luciferase reporter, luminescence; percent of tunicamycin response over DMSO baseline; activation, % at 10 µM; hit rate 0.34% among 330,000; AID 449763;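 active = at 10 µM dose, activation of 40% or more, normalized to positive control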
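Assay system: CHO-CHOP cells, stable luciferase reporter of PERK-eIF2a-CHOP signalling / Buffer or medium: F12 plus 10% serum / Compound dosing: one dose, 10 µM in 0.5% DMSO / Times: 6 h compound treatment, 37 °C / Technique: luciferase luminescence / Read-out: % reporter activation, DMSO baseline versus tunicamycin full activation / Benchmarks: tunicamycin and DMSO controls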
aDG glyco act: increases alpha dystroglycan glycosylation; Pro5-aDG cells, alpha-DG glycosylation AlphaScreen (IIH6); 0% Pro5, 100% B10-LARGE cell signal; activation, % at 10 µM; hit rate 0.22% among 360,000;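 active = activation of at least 8% versus controls, or a plate z-score of at least 8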;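 also: Pro5 are CHO cells carrying HIG-tagged alpha-DG that lacks glycosylation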
CHOP UPR conf: apoptotic UPR (CHOP) activation, confirmed; activation, % at 10 µM; hit rate 64% among 1,000; AID 463112; CHO-CHOP cells, CHOP-luciferase reporter luminescence; percent of tunicamycin response, DMSO as zero; shares compounds with CHOP UPR activ; in the data active = activation above about 33%
Hits are given with their value; i = inactive; nt = no result given.

SMILES | UPR XBP1 act | CHOP inh | NR3A LBD binder | MPTP inh | CHOP UPR activ | aDG glyco act | CHOP UPR conf
O=C(/C=C/c1ccc(O)c(O)c1)c1ccc(S(=O)(=O)N2CCCCCC2)cc1 | i | i | 23 | i | 90 | i | i
COc1cccc(/C=N/Nc2nc(Nc3ccccc3)nc(-n3nc(C)cc3C)n2)c1O | i | 87 | i | i | 93 | i | 95
CCCN=C1N(C)C[C@@H]2[C@@H]3C(=O)N(C)C(=O)[C@@H]3[C@](Cc3ccccc3)(C(=O)OC)N12 | i | nt | i | i | i | i | nt
CCC(C)NS(=O)(=O)c1ccc(OCC(=O)NCc2ccccn2)cc1 (stereo not given) | i | i | i | i | i | i | nt
Cc1cccc(-c2nc(CS(=O)CC(=O)NC3CCCC(C)C3C)c(C)o2)c1 (stereo not given) | i | nt | i | i | i | i | nt
N#CC1=C(N)C(C#N)(C#N)C(c2cccnc2)C2CCCC=C12 (stereo not given) | i | i | nt | nt | i | nt | nt
Cc1cc(=O)oc2cc(OCC(=O)NC3(C#N)CCCCC3)ccc12 | nt | nt | nt | i | nt | i | nt
Cc1c(/C=N/Nc2nc3ccccc3[nH]2)c2ccccc2n1C | i | i | i | i | 320 | i | i
Clc1ccc(-n2nnnc2Sc2ncnc3sccc23)cc1 | i | nt | i | i | 89 | i | 112
CN(C)CCN(C(=O)c1ccc(C(=O)c2ccccc2)cc1)c1nc2cc3c(cc2s1)OCCO3 | i | nt | i | i | i | i | nt
COC(=O)C1=C(C)N(c2ccc(C)c(C)c2)/C(=C/c2ccco2)C1=O | i | i | i | i | 68 | i | 47
COCCN(C(=O)COC(=O)C12CC3CC(CC(C3)C1)C2)c1c(N)n(Cc2ccccc2)c(=O)[nH]c1=O | nt | nt | i | i | nt | i | nt
CCOC(=O)C1=CN(Cc2cccc(-c3cccnc3)c2)S(=O)(=O)N(C)C1C (stereo not given) | i | nt | i | i | i | i | nt
CC1=Nc2ccccc2/C1=C/c1c(N)n2c(S(=O)(=O)C(C)C)nsc2nc1=O | i | i | i | i | i | i | nt
C/C(=N\NC(=O)c1cccc(Br)c1)c1ccccn1 | i | nt | i | i | 535 | i | 449
Cc1cc(C(C)(C)C)cc(CN2CCN(S(=O)(=O)c3cccs3)CC2)c1O | nt | nt | nt | i | nt | i | nt
CCCCCCN1C[C@@H](O)[C@H](n2cc(C3CC3)nn2)C[C@@H]1c1ccc(Cl)cc1 | nt | nt | nt | i | nt | i | nt
Cc1cc(C(=O)c2ccc(Cl)cc2)c(NC(=O)CCl)s1 | i | i | 12 | i | 50 | i | 46
COc1cc(C2C(C(=O)c3cc4ccccc4o3)=C(O)C(=O)N2CCN2CCOCC2)ccc1OCCC(C)C (stereo not given) | i | nt | i | i | i | i | nt
Cn1c(SCC(=O)Nc2ccc(N3CCOCC3)c(Cl)c2)nnc1C(O)c1ccccc1 (stereo not given) | i | i | i | i | 43 | i | i
O=S(=O)(N/N=C1/CCCc2ccccc21)c1ccc(Br)cc1 | i | i | i | i | i | i | nt
Cc1ccc(-c2nc(NC(=O)c3nn(C)cc3[N+](=O)[O-])sc2C)cc1C | i | i | i | i | 65 | i | 68
O=C(COc1ccc(Cl)cc1Br)Nc1cccc(S(=O)(=O)N2CCCC2)c1 | i | nt | i | i | i | i | nt
COc1ccccc1-c1nnc(Nc2nc3c(OC)cccc3s2)o1 | i | nt | i | i | 71 | i | 110
CCN(CC)C(=O)c1cc([N+](=O)[O-])cc2c1-c1ccc([N+](=O)[O-])cc1C2=C(C#N)C#N | i | i | i | i | 169 | i | i
SMILES | UPR XBP1 act | CHOP inh | NR3A LBD binder | MPTP inh | CHOP UPR activ | aDG glyco act | CHOP UPR conf
C/C(=N/NC(=O)c1ccccn1)c1ccncc1 | i | nt | i | i | i | i | nt
COCC(=O)NC1CCN(CC(=O)Nc2ccc(OC)cc2[N+](=O)[O-])CC1 | i | i | i | i | i | i | nt
O=C(Cn1ncc(Cl)c(Cl)c1=O)c1ccc2c(c1)OCCO2 | i | nt | i | i | 45 | i | 48
Cc1ccc(CN2CCN(/N=C/c3ccc(O)c(O)c3)CC2)cc1 | i | nt | i | i | 147 | i | 106
O=C(NCC1CC1)c1cc(-c2ccccc2)nn1CC1CC(c2cccc([N+](=O)[O-])c2)=NO1 (stereo not given) | i | nt | i | i | i | i | nt
O=C1CCCN2N=C(SCC(=O)Nc3ccc(F)cc3F)SC2=N1 | i | nt | i | i | i | i | nt
COc1ccc(/C=N/Nc2cc(C)nc(-n3nc(C)cc3C)n2)c(OC)c1 | i | i | i | i | 142 | i | 88
COc1ccc(NS(=O)(=O)c2cc(NC(=O)Cc3c(F)cccc3Cl)ccc2OC)cc1 | i | nt | i | i | i | i | nt
CCCc1nc2oc3c(NCCOCCO)ncnc3c2c2c1COC(C)(C)C2 | i | i | i | i | i | i | nt
C/C(=N/NC(=O)c1ccc(C(C)(C)C)cc1)c1ccccn1 | i | nt | i | i | 556 | i | 372
CN(C)S(=O)(=O)c1cccc(NC(=O)CSc2cccc3cccnc23)c1 | i | nt | i | i | 162 | i | 246
COc1ccc(-c2oc(NC(=O)CCl)c(C#N)c2-c2ccc(OC)cc2)cc1 | i | i | i | i | 489 | i | 218
O=C(/C=C/Sc1ccccc1)c1ccccc1 | i | i | i | i | 79 | i | 99
CN(C)CCCN1c2ccccc2Sc2ccc3ccccc3c21 | nt | nt | i | i | nt | i | nt
Cc1cc(Cl)ccc1C(=O)C1CCCN(C(=O)c2cccc(N3CCCC3=O)c2)C1 (stereo not given) | i | nt | i | i | i | i | nt
Cc1noc2ncnc(Sc3ccc(Br)cc3)c12 | i | i | i | i | 229 | i | 124
CC1(C)Cc2c(c(N3CCOCC3)nc3sc(C(=O)Nc4cccc(Cl)c4)c(N)c23)CO1 | i | nt | i | i | 88 | i | i
Cc1ccc(NC(=O)c2nnn(CC(=O)Nc3ccccc3)c2N)cc1C | i | i | i | i | i | i | nt
CSc1nc(-c2ccc(C)cc2)nc(C(Cl)Cl)n1 | i | i | i | i | 52 | i | i
CCN(CC)S(=O)(=O)c1cc(NC(=O)Cn2ncc(Cl)c(Cl)c2=O)ccc1C | i | i | i | i | 95 | i | 67
Cc1[nH]c2ccccc2c1C(=O)CSc1nc2ccccc2c(=O)n1CCCN1CCOCC1 | i | i | i | i | i | i | nt
Cc1ccc(-c2csc3ncnc(Sc4nnc(CN5CCCCCC5=O)o4)c23)cc1 | i | nt | i | i | 82 | i | 80
O=C(/C=C/Sc1ccccc1)c1ccc(Cl)cc1 | i | i | nt | i | 113 | i | 104
O=C(/C=C\c1ccccc1OC(=O)c1ccccc1F)c1cc2ccccc2o1 | i | i | i | i | 55 | i | 287
COc1cc(C2c3c(-c4cc(Cl)c(C)cc4O)n[nH]c3C(=O)N2Cc2cccnc2)ccc1O (stereo not given) | i | i | i | i | i | i | nt

Compound activity deposited in PubChem BioAssay by several laboratories.
